RORa activator: activates the human nuclear receptor RORA. activation, % at 10 µM. CHO-K1 Gal4-RORA LBD luciferase reporter, luminescence; percent increase over mock-subtracted basal signal. 1.5% of 65,000 active;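 active = activation above the mean of all tested compounds plus 3 SD, cut at about 49% in these data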;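 also: 0% = DMSO-treated RORA cells and 100% = added signal equal to DMSO minus mock-transfected cells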
SF-1 act: SF-1 (human) activation | CHO-K1 Gal4-SF-1 LBD luciferase reporter; % increase over DMSO SF-1-specific signal | activation, % at 10 µM | 1.9% of 65,000 active | AID 522;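 active = activation above the mean activation of all tested compounds plus 3 SD, cut at about 50% in these data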
Target sequence (Q13285 whole entry, looked up, the tested form may be a part): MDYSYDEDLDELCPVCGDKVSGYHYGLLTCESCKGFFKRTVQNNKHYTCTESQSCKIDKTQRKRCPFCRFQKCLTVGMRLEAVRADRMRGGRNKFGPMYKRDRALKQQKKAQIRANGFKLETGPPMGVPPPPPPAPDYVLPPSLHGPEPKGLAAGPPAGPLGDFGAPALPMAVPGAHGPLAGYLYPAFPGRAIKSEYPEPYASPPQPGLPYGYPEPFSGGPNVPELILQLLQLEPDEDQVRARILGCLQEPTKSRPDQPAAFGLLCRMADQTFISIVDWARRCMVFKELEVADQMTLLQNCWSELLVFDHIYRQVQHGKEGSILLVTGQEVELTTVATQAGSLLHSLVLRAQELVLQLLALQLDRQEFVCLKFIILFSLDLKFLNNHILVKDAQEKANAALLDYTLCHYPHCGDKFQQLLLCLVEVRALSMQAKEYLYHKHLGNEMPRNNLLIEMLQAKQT
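Material: Transient Gal4-SF-1 LBD reporter, CHO-K1 | Input: 4,000 cells/well | Dosing: One dose, 10 µM compound, 1% DMSO | Incubation: 20 h compound treatment, 37 °C | Detection: SteadyLite luciferase luminescence | Evaluation: Percent activation relative to DMSO median and mock-transfected background | Benchmarks: DMSO-treated SF-1-transfected cells as negative, DMSO-treated mock-transfected cells lacking SF-1 as background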
Jurkat viability: cytotoxic compounds reducing Jurkat cell viability | Jurkat E6.1 viability, ATP luminescence, 48 h | inhibition, % at 4 µM | 1.2% of 56,000 active | AID 463;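 active = inhibition above the mean inhibition of all tested compounds plus 3 SD, cut at about 28% in these data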
HEK293 NFkB inh: inhibitors of the PMA/ionomycin-induced NF-kB reporter in HEK293 cells; HEK-293 NF-kB luciferase reporter, luminescence; inhibition, % at 3 µM; 0.21% of 62,000 active; AID 465;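 active = inhibition above the mean of all tested compounds plus 3 SD, cut at about 40% in these data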;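 also: 0% = stimulated DMSO wells and 100% = 10 µM reference inhibitor 5653914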
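System – HEK-293 cells with stable firefly luciferase reporter driven by four HIV NF-kB elements · Doses – one dose, 3 µM · Schedule – 1 h compound pre-incubation, 16 h PMA/ionomycin at 37 °C · Technique – luminescence from luciferase substrate reagent · Measure – percent inhibition normalized per plate to DMSO and reference-inhibitor controls · Replicates – tested once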
Starred values were filed as active, the others as inactive; . = no result given. In the library only some 3.9% were active in any assay of this set; here they are far more common.

SMILES	RORa activator	SF-1 act	Jurkat viability	HEK293 NFkB inh
CN(C)S(=O)(=O)c1ccc(C(=O)NCCOc2ccccc2)cc1	38	56*	5	-14
Cn1c(C(=O)NCCc2c[nH]c3ccccc23)cc2sccc21	74*	79*	62*	6
CCCCNC(=O)CCC(=O)Nc1ncc(-c2ccc(C)cc2)n1C	21	2	-3	-5
O=C(Nc1cccc2nsnc12)c1ccc2c(c1)OCCO2	70*	54*	-4	-15
c1ccc2c(-c3nc(C4CCCCC4)no3)cc(-c3ccncc3)nc2c1	-13	-15	4	14
Clc1ccc(-n2nnnc2Sc2ncnc3sccc23)cc1	-29	-8	66*	-1
CCCCCC(=O)Nc1ccc2oc(-c3cccnc3)nc2c1	-5	29	0	5
CCc1c(C)nc2ncnn2c1NCCc1ccc(OC)c(OC)c1	-14	-3	16	16
O=S(=O)(NCCc1ccncc1)c1ccc(S(=O)(=O)N2CCCCCC2)cc1	16	0	-3	12
CCOCC(=O)Nc1nc2ccc(OC)cc2s1	33	51*	3	0
CCCCCCC(=O)c1c(C)[nH]c(C(=O)OCC)c1C	9	53*	0	-4
CC1=C(C#N)C(C(F)(F)F)(C(F)(F)F)N=C(c2ccco2)N1	8	6	4	14
N#Cc1cc2c(nc1SCC(=O)NCc1ccc3c(c1)OCO3)CCCCC2	-28	-15	7	0
CCc1ccc(NC(=O)c2cccnc2)cc1	-3	33	6	9
COc1ccc(C(=O)N2CCN(c3cccc(Cl)c3)CC2)c(OC)c1	14	37	56*	16
CC(=O)Nc1cc2nn(-c3ccccc3)nc2cc1Cl	13	11	.	-59
O=C(CCN1CCc2ccccc2C1)Nc1ccc(F)cc1	-9	10	0	17
CCCCC(=O)Nc1cccc(-c2cn3ccsc3n2)c1	58*	30	7	-7
C=CCOc1cccc(C2/C(=C(/O)c3ccccc3)C(=O)C(=O)N2CCCN2CCOCC2)c1 (stereo unspecified)	-4	-6	1	15
COC(=O)c1nc2n(n1)C(c1cc(OC)ccc1OC)C(C(=O)OC1CCCCC1)=C(C)N2 (stereo unspecified)	12	2	.	10
COc1ccccc1C(=O)Nc1ccc2oc(-c3ccc(F)cc3)nc2c1	65*	42	-4	-2
O=C(Nc1nc2ccc(S(=O)(=O)N3CCCC3)cc2s1)c1cccs1	52*	37	5	-17
CCCCC(=O)Nc1cccc(-c2nnc(-c3ccccc3)o2)c1	68*	33	-1	9
Cc1cc(C)c2nc(-c3ccccn3)cc(C(=O)Nc3cc(C)on3)c2c1	-14	8	-4	22
CCOc1ccc(C2CC(c3cccc(OC)c3OC)n3nnnc3N2)cc1Cl (stereo unspecified)	4	3	-5	-8
SMILES	RORa activator	SF-1 act	Jurkat viability	HEK293 NFkB inh
COC(=O)CCC(=O)c1oc2ccccc2c1N	-16	-12	-5	-2
Nc1nc(CSc2ncn(-c3ccccc3)n2)cs1	44	59*	8	-24
CC1(C)CC(=O)C2=C(C1)OC1=C(C(=O)CC(C)(C)C1)C2c1ccc(O)cc1O	0	-30	96*	-2
CCn1cnc2cc(NCc3ccncc3)ccc21	-10	8	-12	10
Cc1nc(-c2ccccc2)nc2[nH]c(=O)n(-c3ccccc3)c(=O)c12	60*	36	10	7
O=C(c1oc2ccccc2c1CSCc1ccccc1)N1CCN(c2ncccn2)CC1	-22	-22	1	5
CCCCOc1ccc(-c2nnc(-c3ccncc3)o2)cc1	59*	39	-1	-8
Cn1c(=O)n(CCc2ccccc2)c(=O)c2c1nc1n2CCN1c1ccccc1	0	-14	0	18
Cc1ccc2nc(C(O)C(O)c3nc4ccc(C)cc4[nH]3)[nH]c2c1 (stereo unspecified)	23	51*	.	-22
CCOC(=O)c1c(C)nc2c3ccccc3ccn12	26	76*	-3	-41
CCCNc1nc2c(c(=O)n(C)c(=O)n2C)n1CCC(C)C	-4	3	33*	26
c1ccc(OCCOc2ncnc3sccc23)cc1	39	53*	0	-2
CCCCOc1ccc(-c2nnn(C(C)(C)C(=O)OC)n2)cc1	23	34	-2	7
O=C(CSc1nc2ccccc2[nH]1)Nc1ccc2c(c1)OCCO2	12	20	-1	4
Cn1c(COc2ccccc2)nnc1SCCC(=O)Nc1ccccc1	-6	3	-1	5
COc1ccc(-c2cn3ccccc3n2)cc1OC	49*	30	1	-28
CNc1nnc(-c2cc3ccccc3oc2=O)s1	36	32	-6	-36
COc1ccc(CN2CCN(c3ccccn3)CC2)c(OC)c1	-6	-6	2	10
COc1cc(C)c(C(C)C)cc1S(=O)(=O)N1CCN(C)CC1	-2	-14	-3	14
CCCCOc1ccc(C(=O)Nc2ccncc2)cc1	-8	-6	91*	9
CC(C)(C)c1cc(NC(=O)c2cccnc2)no1	37	75*	-6	-1
CC1CCCC(C)N1C(=O)c1cc(-c2cccs2)on1 (stereo unspecified)	61*	29	2	-17
CCCNc1nc2c(c(=O)n(C)c(=O)n2C)n1Cc1cccc(C)c1	-55	-25	59*	21
CCc1nnc(NC(=O)c2ccc(S(=O)(=O)N(CC)Cc3ccccc3)cc2)o1	-12	-36	98*	14
COc1cccc(C(=O)Nc2nnc(-c3cccs3)o2)c1	-20	10	10	5
SMILES	RORa activator	SF-1 act	Jurkat viability	HEK293 NFkB inh
COc1ccc(-n2nc(C(=O)NCC(=O)N3CCN(c4ccccn4)CC3)c3ccccc3c2=O)cc1	23	60*	0	0
Nn1c(SCC(=O)Nc2ccc(F)cc2F)nnc1-c1cccnc1	4	57*	16	15
CCN(CC)c1ccc(NC(=O)c2cccc(C)c2OC)c(C)c1	73*	66*	-4	-30
COc1cc(OC)cc(C(C(=O)NCc2ccccc2)N(Cc2ccco2)C(=O)c2ccno2)c1 (stereo unspecified)	-26	-2	-4	10
Cc1csc(NC(=O)c2ccco2)n1	32	16	12	-1
COc1ccc(OC)c(Nc2cc(-c3ccccc3)nc(N)n2)c1	-33	-45	98*	38
COc1ccccc1OCc1csc(NC(=O)c2ccco2)n1	21	67*	-2	-16
CCC1(CC)NC(=O)N(CC(=O)Nc2sc3c(c2C(N)=O)CCC3)C1=O	0	-5	-8	-4
CCOC(=O)Cc1csc(NC(=O)c2cnc3scc(C)n3c2=O)n1	-23	-8	4	9

Screens: PubChem BioAssay, The Scripps Research Institute Molecular Screening Center
